How the values were obtained:
Homo sapiens [1] = assay: Toxicity in healthy human assessed as eosinophil count in bronchoalveolar fluid at 400 mg, po administered as single dose after 4 hrs; settings: in vivo
[2] = Drug level in epithelial lining fluid of healthy human at […], po administered as single dose after 10 hrs; type: ADME, organism-based; set-up: route oral; settings: read-out: Drug uptake
Summary of the method: (§1)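 Four healthy male volunteers per BAL time (2-24 h) after one oral 400 mg suspension dose. Single bronchoscopic lavage; first aliquot discarded, next three pooled. Supernatant separated at 400 × g, 5 min, 4°C, and drug assayed by LC/MS/MS. ELF level = CBAL × urea plasma/urea BAL, with urea corrected for blood contamination via RBC ratio. PK parameters are model-independent, based on the mean concentration at each time.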

[3] = Ratio of drug level in epithelial lining fluid to plasma in healthy human at 400 mg, po administered as single dose after 12 hrs
Homo sapiens [4] = assay: Toxicity in healthy human assessed as alveolar macrophage count in bronchoalveolar fluid at 400 mg, po administered as single dose after 12 hrs; settings: in vivo
Staphylococcus aureus = assay: Antimicrobial activity against methicillin susceptible Staphylococcus aureus; type: functional
Homo sapiens [5] = assay: Toxicity in healthy human assessed as alveolar macrophage count in bronchoalveolar fluid at 400 mg, po administered as single dose after 4 hrs; settings: in vivo
[6] = Drug level in alveolar macrophages of healthy human at […], po administered as single dose after 2 hrs; type: ADME, organism-based, Macrophage; set-up: route oral; settings: read-out: Drug uptake
Summary of the method: (§2)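 One oral 400 mg suspension dose; four volunteers lavaged at each time (2-24 h). Cell pellet from the pooled 2nd-4th aspirates was counted (hemocytometer, stained cytospin differential). Drug in cell suspension measured by HPLC, divided by AM volume assuming 2.42 μl/10^6 cells. Cmax and Tmax are model-independent, based on mean concentrations at each time.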

[7] = Drug level in alveolar macrophages of healthy human at […], po administered as single dose after 6 hrs; type: ADME, organism-based, Macrophage; set-up: route oral; settings: read-out: Drug uptake
Summary of the method: as §2

[8] = Ratio of drug level in alveolar macrophages to plasma in healthy human at 400 mg, po administered as single dose after 8 hrs
[9] = Ratio of drug level in epithelial lining fluid to plasma in healthy human at […] administered as single dose after 8 hrs; type: ADME, organism-based; set-up: route oral; settings: po
Summary of the method: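 For each subject, ELF or AM drug level after the single oral 400 mg dose is divided by the plasma level sampled at the BAL time (2-24 h). Ratios are summarized per four-subject group.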

[10] = Ratio of drug level in alveolar macrophages to plasma in healthy human at 400 mg, po administered as single dose after 12 hrs
[11] = Drug level in alveolar macrophages of healthy human at […], po administered as single dose after 4 hrs; type: ADME, organism-based, Macrophage; set-up: route oral; settings: read-out: Drug uptake
Summary of the method: as §2

[12] = Drug level in epithelial lining fluid of healthy human at […], po administered as single dose after 12 hrs; type: ADME, organism-based; set-up: route oral; settings: read-out: Drug uptake
Summary of the method: as §1

[13] = Ratio of epithelial lining fluid AUC (0 to 24 hrs) to plasma AUC (0 to 24 hrs) in healthy human at 400 mg, po administered as single dose
[14] = Drug level in alveolar macrophages of healthy human at […], po administered as single dose after 10 hrs; type: ADME, organism-based, Macrophage; set-up: route oral; settings: read-out: Drug uptake
Summary of the method: as §2

Homo sapiens [15] = assay: Toxicity in healthy human assessed as lymphocytes count in bronchoalveolar fluid at […], po administered as single dose after 12 hrs; type: organism-based, Lung; set-up: route oral; settings: in vivo
Summary of the method: (§3)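 Healthy Japanese male never-smokers, aged 20 to 45 years with normal BMI, got one open-label oral 400 mg suspension dose. Four subjects per time group had one fiber-optic bronchoscopic BAL at the assigned post-dose time. The first aliquot was discarded and the last three were pooled. BAL fluid was held on ice and spun at 400 × g for 5 min at 4°C. Pellet cells were counted by hemocytometer, with a differential count on a stained cytocentrifuge preparation.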

[16] = Drug level in epithelial lining fluid of healthy human at […], po administered as single dose after 8 hrs; type: ADME, organism-based; set-up: route oral; settings: read-out: Drug uptake
Summary of the method: as §1

Homo sapiens [17] = assay: Toxicity in healthy human assessed as eosinophil count in bronchoalveolar fluid at 400 mg, po administered as single dose after 6 hrs; settings: in vivo
[18] = Ratio of AUC (0 to 24 hrs) in […] healthy epithelial lining fluid to MIC90 for Streptococcus pneumoniae; type: functional
Homo sapiens [19] = assay: Toxicity in healthy human assessed as alveolar macrophage count in bronchoalveolar fluid at 400 mg, po administered as single dose after 24 hrs; settings: in vivo
[20] = Plasma concentration in healthy human at […], po after 6 hrs; type: ADME, organism-based; set-up: route oral
Summary of the method: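 Healthy nonsmoking Japanese men, 20-45 y, given one oral 400 mg suspension dose. Blood drawn at 0-72 h, spun at 1,600 × g for 10 min at 4°C, plasma kept at −20°C. Drug measured by validated LC/MS/MS, linear 0.005-5 μg/ml. Values are mean ± SD, n = 28. Cmax, Tmax and t1/2,z are model-independent; AUC0-24 by trapezoidal method.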

[21] = Ratio of AUC (0 to 24 hrs) in plasma of healthy human to MIC90 for Streptococcus pneumoniae; type: functional
[22] = Terminal-phase half-life in plasma of healthy human at 400 mg, po administered as single dose; settings: read-out: beta t1/2 (converted)
[23] = Ratio of drug level in epithelial lining fluid to plasma in healthy human at 400 mg, po administered as single dose after 10 hrs
[24] = Ratio of drug level in alveolar macrophages to plasma in healthy human at 400 mg, po administered as single dose after 10 hrs
Homo sapiens [25] = assay: Toxicity in healthy human assessed as alveolar macrophage count in bronchoalveolar fluid at 400 mg, po administered as single dose after 2 hrs; settings: in vivo
Homo sapiens [26] = assay: Toxicity in healthy human assessed as alveolar macrophage count in bronchoalveolar fluid at 400 mg, po administered as single dose after 6 hrs; settings: in vivo
Homo sapiens [27] = assay: Toxicity in healthy human assessed as neutrophil count in bronchoalveolar fluid at […], po administered as single dose after 8 hrs; type: organism-based, Lung; set-up: route oral; settings: in vivo
Summary of the method: as §3

Homo sapiens [28] = assay: Toxicity in healthy human assessed as eosinophil count in bronchoalveolar fluid at 400 mg, po administered as single dose after 8 hrs; settings: in vivo
[29] = Ratio of drug level in alveolar macrophages to plasma in healthy human at 400 mg, po administered as single dose after 4 hrs
Homo sapiens [30] = assay: Toxicity in healthy human assessed as other cellular fractions in bronchoalveolar fluid at […], po administered as single dose after 24 hrs; type: organism-based, Lung; set-up: route oral; settings: in vivo
Summary of the method: as §3

[31] = Cmax in epithelial lining fluid of healthy human at 400 mg, po administered as single dose

## CC[C@H]1OC(=O)[C@H](C)C(=O)[C@H](C)[C@@H](O[C@@H]2O[C@H](C)C[C@H](N(C)C)[C@H]2O)[C@@]2(C)C[C@@H](C)/C(=N\C(C)=O)[C@H](C)[C@@H](OC/C(=N\OCc3ccc(-n4cccn4)nc3)CO2)[C@]1(C)O [MODITHROMYCIN]
Homo sapiens [1]
  Activity: 0.1%
[2]
  concentration at 10 h: 10000 ng/mL
[3]
  Kp at 12 h: 13.8
Homo sapiens [4]
  Activity: 85.9%
Staphylococcus aureus
  MIC90: ≤ 0.063 µg/mL
Homo sapiens [5]
  Activity: 87.1%
[6]
  concentration at 2 h: 61000 ng/mL
[7]
  concentration at 6 h: 100000 ng/mL
[8]
  Kp at 8 h: 283
[9]
  Kp at 8 h: 25.9
[10]
  Kp at 12 h: 406
[11]
  concentration at 4 h: 116000 ng/mL
[12]
  concentration at 12 h: 5800 ng/mL
[13]
  Kp: 20.3
[14]
  concentration at 10 h: 108000 ng/mL
Homo sapiens [15]
  Activity: 13.3%
[16]
  concentration at 8 h: 11400 ng/mL
Homo sapiens [17]
  Activity: 0%
[18]
  RatioAUC/MIC: 1699.2
Homo sapiens [19]
  Activity: 89.3%
[20]
  concentration at 6 h: 540 ng/mL
[21]
  RatioAUC/MIC: 83.6
[22]
  half-life: 17.5 h
[23]
  Kp at 10 h: 23.2
[24]
  Kp at 10 h: 260
Homo sapiens [25]
  Activity: 84.8%
Homo sapiens [26]
  Activity: 86.9%
Homo sapiens [27]
  Activity: 0.1%
Homo sapiens [28]
  Activity: 0.3%
[29]
  Kp at 4 h: 201
Homo sapiens [30]
  Activity: 0%
[31]
  Cmax: 16800 ng/mL

From ChEMBL document CHEMBL1240362, “Intrapulmonary pharmacokinetics of S-013420, a novel bicyclolide antibacterial, in healthy Japanese subjects” (Antimicrob Agents Chemother, 2010)
